Measured values from ChEMBL document CHEMBL1124591, “Polyfluoro 1,3-diketones as systemic insecticides” (1989).

Tests used:
Type in all cases: functional
Stomoxys calcitrans [1] = assay: In vitro insecticidal activity in bovine serum against adult stable fly
Procedure, shortened: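 Twenty chilled 5-day-old hungry adult Stomoxys calcitrans in covered petri dish exposed to compound in bovine serum on saturated dental wick, incubated 24 or 48 h.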

Calliphoridae [2] = assay: In vitro insecticidal activity in bovine serum against Blowfly larvae
Procedure, shortened: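 In vitro bait: ~50 first-instar blowflies placed on dental wick saturated with compound in bovine serum, in loosely plugged tube, 27 °C, 55% RH, under fluorescent light, 24 h.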

Stomoxys calcitrans [3] = assay: Mortality percentage on day 6 in Adult stable flies after their exposure to sera for 48 hours, from the cattle, administered with the compound at 5 mg/kg
Procedure, shortened: (§1)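 Calves given single intraruminal 5 mg/kg in 5 mL PEG-200, with vehicle and untreated controls; serum collected daily and fed on saturated dental wick to adult stable flies (20/dish) or ~50 first-instar blowflies; % mortality read after 48 h exposure.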

Stomoxys calcitrans [4] = assay: Mortality percentage on day 7 in Adult stable flies after their exposure to sera for 24 hours, from the cattle, administered with the compound at 5 mg/kg
Procedure, shortened: (§2)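 Calves given single intraruminal 5 mg/kg in 5 mL PEG-200 (two treated, one vehicle, one untreated). Blood taken pre-dose, 2, 5, 24 h, then daily; serum on saturated dental wick fed to adult stable flies (20/dish) or ~50 first-instar blowflies (27 °C, 55% RH); % mortality after 24 h exposure.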

Stomoxys calcitrans [5] = assay: In vitro insecticidal activity against adult stable fly in serum collected from calves administered with 0.50 mg/kg; conditions: dose 0.5 mg/kg
Stomoxys calcitrans [6] = assay: In vitro insecticidal activity against adult stable fly in serum collected from calves administered with 0.75 mg/kg
Stomoxys calcitrans [7] = assay: In vitro insecticidal activity against adult stable fly in serum collected from calves administered with 1.50 mg/kg; conditions: dose 1.5 mg/kg
Stomoxys calcitrans [8] = assay: In vitro insecticidal activity against adult stable fly in serum collected from calves administered with 1 mg/kg
Stomoxys calcitrans [9] = assay: In vivo insecticidal activity against adult stable fly in serum collected from calves administered with 0.50 mg/kg; conditions: dose 0.5 mg/kg
Stomoxys calcitrans [10] = assay: In vivo insecticidal activity against adult stable fly in serum collected from calves administered with 0.75 mg/kg
Stomoxys calcitrans [11] = assay: In vivo insecticidal activity against adult stable fly in serum collected from calves administered with 1.0 mg/kg
Stomoxys calcitrans [12] = assay: In vivo insecticidal activity against adult stable fly in serum collected from calves administered with 1.50 mg/kg; conditions: dose 1.5 mg/kg
Stomoxys calcitrans [13] = assay: Mortality percentage after on day 2 in Adult stable flies after their exposure to sera for 24 hours, from the cattle, administered with the compound at 5 mg/kg; procedure, shortened: as §2
Stomoxys calcitrans [14] = assay: Mortality percentage on 0 day in Adult stable flies after their exposure to sera for 24 hours, from the cattle, administered with the compound at 5 mg/kg; procedure, shortened: as §2
Stomoxys calcitrans [15] = assay: Mortality percentage on 1 day in Adult stable flies after their exposure to sera for 24 hours, from the cattle, administered with the compound at 5 mg/kg; procedure, shortened: as §2
Stomoxys calcitrans [16] = assay: Mortality percentage on day 3 in Adult stable flies after their exposure to sera for 24 hours, from the cattle, administered with the compound at 5 mg/kg; procedure, shortened: as §2
Stomoxys calcitrans [17] = assay: Mortality percentage on day 3 in Adult stable flies after their exposure to sera for 48 hours, from the cattle, administered with the compound at 5 mg/kg; procedure, shortened: as §1
Stomoxys calcitrans [18] = assay: Mortality percentage on day 5 in Adult stable flies after their exposure to sera for 24 hours, from the cattle, administered with the compound at 5 mg/kg; procedure, shortened: as §2
Stomoxys calcitrans [19] = assay: Mortality percentage on day 6 in Adult stable flies after their exposure to sera for 24 hours, from the cattle, administered with the compound at 5 mg/kg; procedure, shortened: as §2
Calliphoridae [20] = assay: Mortality percentage on day 7 in Blowfly larvae after their exposure to sera for 24 hours, from the cattle administered with the compound at 5 mg/kg; procedure, shortened: as §2
Calliphoridae [21] = assay: In vivo insecticidal activity against Larval blowfly from calves administered with 0.50 mg/kg; conditions: dose 0.5 mg/kg
Procedure, shortened: (§3)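 Calves dosed daily intraruminally through implanted rumen tube with diketone in 5 mL PEG-200 (vehicle and untreated controls). Daily serum fed on saturated dental wick to ~50 first-instar blowflies, 27 °C, 55% RH; mortality after 48 h (24 h where noted); day of onset of ≥50% mortality recorded.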

Calliphoridae [22] = assay: In vivo insecticidal activity against Larval blowfly from calves administered with 0.75 mg/kg; procedure, shortened: as §3
Calliphoridae [23] = assay: In vivo insecticidal activity against Larval blowfly from calves administered with 1.0 mg/kg; procedure, shortened: as §3
Calliphoridae [24] = assay: In vivo insecticidal activity against Larval blowfly from calves administered with 1.50 mg/kg; conditions: dose 1.5 mg/kg; procedure, shortened: as §3
Calliphoridae [25] = assay: Mortality percentage on day 0 in Blowfly larvae after their exposure to sera for 24 hours, from the cattle administered with the compound at 5 mg/kg; procedure, shortened: as §2
Calliphoridae [26] = assay: Mortality percentage on day 2 in Blowfly larvae after their exposure to sera for 24 hours, from the cattle administered with the compound at 5 mg/kg; procedure, shortened: as §2
Calliphoridae [27] = assay: Mortality percentage on day 3 in Blowfly larvae after their exposure to sera for 24 hours, from the cattle administered with the compound at 5 mg/kg; procedure, shortened: as §2
Calliphoridae [28] = assay: Mortality percentage on day 3 in Blowfly larvae after their exposure to sera for 48 hours, from the cattle administered with the compound at 5 mg/kg; procedure, shortened: as §1
Calliphoridae [29] = assay: Mortality percentage on day 4 in Blowfly larvae after their exposure to sera for 24 hours, from the cattle administered with the compound at 5 mg/kg; procedure, shortened: as §2
Calliphoridae [30] = assay: Mortality percentage on day 4 in Blowfly larvae after their exposure to sera for 48 hours, from the cattle administered with the compound at 5 mg/kg; procedure, shortened: as §1
Calliphoridae [31] = assay: Mortality percentage on day 5 in Blowfly larvae after their exposure to sera for 24 hours, from the cattle administered with the compound at 5 mg/kg; procedure, shortened: as §2
Calliphoridae [32] = assay: Mortality percentage on day 5 in Blowfly larvae after their exposure to sera for 48 hours, from the cattle administered with the compound at 5 mg/kg; procedure, shortened: as §1
Calliphoridae [33] = assay: Mortality percentage on day 6 in Blowfly larvae after their exposure to sera for 24 hours, from the cattle administered with the compound at 5 mg/kg; procedure, shortened: as §2
Calliphoridae [34] = assay: Mortality percentage on day 6 in Blowfly larvae after their exposure to sera for 48 hours, from the cattle administered with the compound at 5 mg/kg; procedure, shortened: as §1
Stomoxys calcitrans [35] = assay: Mortality percentage on day 5 in Adult stable flies after their exposure to sera for 48 hours, from the cattle, administered with the compound at 5 mg/kg; procedure, shortened: as §1
Calliphoridae [36] = assay: Mortality percentage on day 1 in Blowfly larvae after their exposure to sera for 24 hours, from the cattle administered with the compound at 5 mg/kg; procedure, shortened: as §2
Stomoxys calcitrans [37] = assay: In vitro insecticidal activity against adult stable fly in serum collected from calves administered with 0.35 mg/kg
Stomoxys calcitrans [38] = assay: In vitro insecticidal activity against adult stable fly in serum collected from calves administered with 1.00 mg/kg
Stomoxys calcitrans [39] = assay: In vivo insecticidal activity against adult stable fly in serum collected from calves administered with 1 mg/kg
Calliphoridae [40] = assay: In vivo insecticidal activity against Larval blowfly from calves administered with 0.20 mg/kg; conditions: dose 0.2 mg/kg; procedure, shortened: as §3

Structure (SMILES): O=C(/C=C(\[O-])c1ccc(F)c(F)c1)C(F)(F)C(F)(F)C(F)(F)F.[Na+]
- Lowest effective concentration (Stomoxys calcitrans [1]): 25 p.p.m.
- Lowest effective concentration (Calliphoridae [2]): 30 p.p.m.

Structure (SMILES): O=C(/C=C(\[O-])c1cc(Cl)cc(Cl)c1)C(F)(F)C(F)(F)F.[Na+]
- mortality at 5 mg/kg (Stomoxys calcitrans [3]): 30%
- mortality at 5 mg/kg (Stomoxys calcitrans [4]): 10%
- Lowest effective concentration (Stomoxys calcitrans [1]): 20 p.p.m.
- Activity (Stomoxys calcitrans [5]): 6 day of onset
- Activity (Stomoxys calcitrans [6]): 4 day of onset
- Activity (Stomoxys calcitrans [7]): 2 day of onset
- Activity (Stomoxys calcitrans [8]): 3 day of onset
- Activity (Stomoxys calcitrans [9]): 6 day of onset
- Activity (Stomoxys calcitrans [10]): 4 day of onset
- Activity (Stomoxys calcitrans [11]): 3 day of onset
- Activity (Stomoxys calcitrans [12]): 2 day of onset
- mortality at 5 mg/kg (Stomoxys calcitrans [13]): 55%
- mortality at 5 mg/kg (Stomoxys calcitrans [14]): 0%
- mortality at 5 mg/kg (Stomoxys calcitrans [15]): 20%
- mortality at 5 mg/kg (Stomoxys calcitrans [16]): 45%
- mortality at 5 mg/kg (Stomoxys calcitrans [17]): 100%
- mortality at 5 mg/kg (Stomoxys calcitrans [18]): 0%
- mortality at 5 mg/kg (Stomoxys calcitrans [19]): 0%
- mortality at 5 mg/kg (Calliphoridae [20]): 0%
- Activity (Calliphoridae [21]): 6 day of onset
- Activity (Calliphoridae [22]): 4 day of onset
- Activity (Calliphoridae [23]): 5 day of onset
- Activity (Calliphoridae [24]): 2 day of onset
- mortality at 5 mg/kg (Calliphoridae [25]): 0%
- mortality at 5 mg/kg (Calliphoridae [26]): 0%
- mortality at 5 mg/kg (Calliphoridae [27]): 0%
- mortality at 5 mg/kg (Calliphoridae [28]): 100%
- mortality at 5 mg/kg (Calliphoridae [29]): 0%
- mortality at 5 mg/kg (Calliphoridae [30]): 50%
- mortality at 5 mg/kg (Calliphoridae [31]): 0%
- mortality at 5 mg/kg (Calliphoridae [32]): 0%
- mortality at 5 mg/kg (Calliphoridae [33]): 0%
- mortality at 5 mg/kg (Calliphoridae [34]): 0%
- Lowest effective concentration (Calliphoridae [2]): 40 p.p.m.
- mortality at 5 mg/kg (Stomoxys calcitrans [35]): 80%
- mortality at 5 mg/kg (Calliphoridae [36]): 0%

Structure (SMILES): O=C(/C=C(\[O-])c1cc(Br)cc(Br)c1)C(F)(F)C(F)(F)C(F)(F)F.[Na+]
- Lowest effective concentration (Stomoxys calcitrans [1]): 25 p.p.m.
- Lowest effective concentration (Calliphoridae [2]): 25 p.p.m.

Structure (SMILES): O=C(/C=C(\[O-])c1ccc(C(F)(F)F)cc1)C(F)(F)C(F)(F)C(F)(F)F.[Na+]
- Lowest effective concentration (Stomoxys calcitrans [1]): 30 p.p.m.
- Lowest effective concentration (Calliphoridae [2]): 35 p.p.m.

Structure (SMILES): O=C(/C=C(\[O-])c1cccc(C(F)(F)F)c1)C(F)(F)C(F)(F)C(F)(F)F.[Na+]
- Lowest effective concentration (Stomoxys calcitrans [1]): 35 p.p.m.
- Lowest effective concentration (Calliphoridae [2]): 40 p.p.m.

Structure (SMILES): O=C(/C=C(\[O-])c1cc(Cl)cc(Cl)c1)C(F)(F)C(F)(F)C(F)(F)F.[Na+]
- Lowest effective concentration (Stomoxys calcitrans [1]): 25 p.p.m.
- Activity (Stomoxys calcitrans [37]): 9 day of onset
- Activity (Stomoxys calcitrans [5]): 4 day of onset
- Activity (Stomoxys calcitrans [38]): 3 day of onset
- Activity (Stomoxys calcitrans [9]): 4 day of onset
- Activity (Stomoxys calcitrans [39]): 3 day of onset
- Activity (Calliphoridae [21]): 8 day of onset
- Lowest effective concentration (Calliphoridae [2]): 15 p.p.m.
- Activity (Calliphoridae [40]): 5 day of onset

Structure (SMILES): O=C(/C=C(\[O-])c1cc(Cl)cc(Cl)c1)C(F)(F)C(F)F.[Na+]
- Lowest effective concentration (Stomoxys calcitrans [1]): 20 p.p.m.
- Activity (Stomoxys calcitrans [38]): 5 day of onset
- Lowest effective concentration (Calliphoridae [2]): 25 p.p.m.

Structure (SMILES): O=C(/C=C(\[O-])c1cc(Cl)cc(Cl)c1)C(F)(F)F.[Na+]
- Lowest effective concentration (Stomoxys calcitrans [1]): 25 p.p.m.
- Lowest effective concentration (Calliphoridae [2]): 20 p.p.m.

Structure (SMILES): Cc1c(COC(=O)C2C(/C=C(\Cl)C(F)(F)F)C2(C)C)cccc1-c1ccccc1 (stereo not drawn)
- Lowest effective concentration (Stomoxys calcitrans [1]): 25 p.p.m.
- Lowest effective concentration (Calliphoridae [2]): 5 p.p.m.

Structure (SMILES): O=C(/C=C(\[O-])c1ccc(Cl)cc1)C(F)(F)C(F)(F)C(F)(F)F.[Na+]
- Lowest effective concentration (Stomoxys calcitrans [1]): 25 p.p.m.
- Lowest effective concentration (Calliphoridae [2]): 50 p.p.m.

Structure (SMILES): O=C(/C=C(\[O-])c1ccc(Cl)c(Cl)c1)C(F)(F)C(F)(F)C(F)(F)F.[Na+]
- Lowest effective concentration (Stomoxys calcitrans [1]): 25 p.p.m.
- Lowest effective concentration (Calliphoridae [2]): 30 p.p.m.

Structure (SMILES): CC[C@H](C)[C@H]1O[C@]2(C=C[C@@H]1C)C[C@@H]1C[C@@H](C/C=C(\C)[C@@H](O[C@H]3C[C@H](OC)[C@@H](O[C@H]4C[C@H](OC)[C@@H](O)[C@H](C)O4)[C@H](C)O3)[C@@H](C)/C=C/C=C3\CO[C@@H]4[C@H](O)C(C)=C[C@@H](C(=O)O1)[C@]34O)O2 [ABAMECTIN COMPONENT B1A]
- Lowest effective concentration (Stomoxys calcitrans [1]): 10 p.p.m.
- Lowest effective concentration (Calliphoridae [2]): 0.5 p.p.m.

Structure (SMILES): CNC(=O)Oc1cccc2c1OC(C)(C)C2 [CARBOFURAN]
- Lowest effective concentration (Stomoxys calcitrans [1]): 1 p.p.m.
- Lowest effective concentration (Calliphoridae [2]): 5 p.p.m.
